Source: ChEMBL document CHEMBL4138168, “Design and synthesis of novel thiobarbituric acid derivatives targeting both wild-type and BRAF-mutated melanoma cells” (Eur J Med Chem, 2018)

Key:
Format in all cases: functional, cell-based
UACC-903 = experiment: Cytotoxicity against human UACC-903 cells assessed as cell viability at 25 uM after 48 hrs by MTT assay relative to control; conditions: UACC-903, 48 h
Method in brief: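 MCF10A normal breast epithelial cells were kept in MEGM mammary epithelial medium; the cancer lines were in DMEM with 10% FBS, 37 °C. OD at 570 nm with 630 nm background, expressed relative to control.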

PANC-1 = experiment: Antiproliferative activity against human PANC1 cells after 48 hrs by MTT assay; conditions: PANC-1, 48 h
Method in brief: (§1)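 3,000 cells per well, grown at 37 °C (DMEM with 10% FBS and penicillin/streptomycin; HCT116 in McCoy's 5A). Cells exposed in triplicate to 0.5–25 μM compound for 48 h. MTT (5 mg/mL PBS stock) added for 3 h, formazan dissolved in DMSO, OD read at 570 nm minus 630 nm background. IC50 from non-linear regression of two independent experiments.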

MDA-MB-231 = experiment: Antiproliferative activity against ER/PR/HER2 deficient human MDA-MB-231 cells after 48 hrs by MTT assay; conditions: MDA-MB-231, 48 h; method in brief: as §1
MCF7 = experiment: Antiproliferative activity against human MCF7 cells expressing ER/PR/HER2 after 48 hrs by MTT assay; conditions: MCF7, 48 h; method in brief: as §1
HCT-116 = experiment: Antiproliferative activity against human HCT116 cells after 48 hrs by MTT assay; conditions: HCT-116, 48 h; method in brief: as §1
CHL-1 = experiment: Antiproliferative activity against human CHL-1 cells harboring wild type BRAF after 72 hrs by MTT assay; conditions: CHL-1, 72 h
Method in brief: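 Cells (CHL-1) cultured in DMEM with 10% FBS at 37 °C and treated with compound for 72 h. Viability measured by MTT uptake: 3 h with MTT, DMSO solubilisation, absorbance at 570 nm with 630 nm background subtraction. IC50 taken as the mean of triplicates from at least two independent experiments.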

SMILES	IC50 (UACC-903)	IC50 (PANC-1)	IC50 (MDA-MB-231)	IC50 (MCF7)	IC50 (HCT-116)	IC50 (CHL-1)
CCN1C(=O)/C(=C/C=C/c2cccc3ccccc23)C(=O)NC1=S	23.4 µM					
CCN1C(=O)/C(=C\C=C\c2cccs2)C(=O)NC1=S	4.6 µM	20.5 µM	8.5 µM	24 µM	8.3 µM	
CCN1C(=O)C(=C/C=C/c2ccco2)C(=O)N(CC)C1=S	18.8 µM					8.6 µM
O=C1NC(=S)NC(=O)C1=C/C=C/c1cccnc1	18.4 µM					
C=CCN1C(=O)/C(=C\C=C\c2cccs2)C(=O)NC1=S	6.7 µM					7.5 µM
CCN1C(=O)\C(=C/C=C/C=C/c2ccco2)C(=O)NC1=S	7.6 µM					
O=C1NC(=[Se])NC(=O)C1=C/C=C/c1cccs1	7.8 µM					6.3 µM
C=CCN1C(=O)C(=C/C=C/c2ccco2)C(=O)N(CC=C)C1=S	17.6 µM					8 µM
CCN1C(=O)/C(=C\C=C\c2ccco2)C(=O)NC1=S	16.2 µM					13.9 µM
C=CCN1C(=O)/C(=C\C=C\c2ccccc2)C(=O)N(CC)C1=S	21 µM					
O=C1NC(=[Se])NC(=O)C1=C/C=C/c1ccccc1	13.6 µM					9.4 µM
CN1C(=O)/C(=C\C=C\c2cccs2)C(=O)NC1=S	5.5 µM	21 µM	8.6 µM	23.5 µM	18.2 µM	4.7 µM
O=C1NC(=S)NC(=O)C1=C/C=C/c1cccc2ccccc12	4.2 µM	7.9 µM	4.5 µM		3.6 µM	
O=C1NC(=[Se])NC(=O)C1=C/C=C/c1ccco1	2.3 µM					9.7 µM
C=CCN1C(=O)C(=C/C=C/c2ccccc2)C(=O)N(CC=C)C1=S	18.1 µM					8.1 µM
O=C1NC(=S)NC(=O)C1=C/C=C/C=C/c1ccccc1	6.5 µM					
C=CCN1C(=O)/C(=C\C=C\c2ccco2)C(=O)N(CC)C1=S	14.5 µM					18.9 µM
CCN1C(=O)C(=C/C=C/c2ccccc2)C(=O)N(CC)C1=S	15.2 µM					8.8 µM
O=C1NC(=S)NC(=O)C1=C/C=C/c1ccco1	8 µM	24.4 µM	16.5 µM	27.9 µM	20.1 µM	8.5 µM
O=C1NC(=S)NC(=O)C1=C/C=C/c1ccccc1	9.1 µM					10.6 µM
CCN1C(=O)/C(=C\C=C\c2ccccc2)C(=O)NC1=S	8 µM					6.2 µM
C=CCN1C(=O)/C(=C\C=C\c2cccs2)C(=O)N(CC)C1=S	6.1 µM					
